The source of these data is ChEMBL document CHEMBL1148767, “Synthesis and biological evaluation of the mitochondrial complex 1 inhibitor 2-[4-(4-fluorobutyl)benzylsulfanyl]-3-methylchromene-4-one as a potential cardiac positron emission tomography tracer” (J Med Chem, 2007).

A short description of data set [1]: Inhibition of bovine mitochondrial MC1. Set-up: species or system Bos taurus. The procedure, abridged: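 Submitochondrial particles were sonicated from bovine heart mitochondria, final 45 µg/mL. Medium was 50 mM K2HPO4 pH 7.4, 0.4 µM antimycin A and 2 mM KCN. Inhibitor preincubated 4 min at varying concentrations. Reaction started with 100 µM decyl ubiquinone and 50 µM NADH at 37 °C. NADH oxidation read at 340 nm for 120 s. IC50 is 50% inhibition, referenced to a concurrent rotenone standard.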

For data set [2], the system named is Blood. Nature of the data set: Biodistribution in Sprague-Dawley rat blood at 15 uCi, iv after 120 mins. It counts as ADME, organism-based. Particulars: in vivo, 2 h. The procedure, abridged:
(§1)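 Male SD rats (300-400 g) anesthetized with sodium pentobarbital (50 mg/kg ip), left femoral vein cannulated. About 15 µCi of 18F tracer (specific activity 750-2000 Ci/mmol) in 0.3 mL 10% ethanol saline given iv. Sacrificed in CO2 at 30 or 120 min (n = 5 per time point). Tissues weighed, gamma-counted, decay-corrected, and expressed as %ID/g ± SD.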

Data set [3] concerns Blood. Nature of the data set: Biodistribution in Sprague-Dawley rat blood at 15 uCi, iv after 30 mins. Format: ADME, organism-based. Particulars: in vivo, 0.5 h. The procedure, abridged: as §1
The subject of data set [4] is Heart. Briefly: Biodistribution in Sprague-Dawley rat heart at 15 uCi, iv after 30 mins. Particulars: in vivo, 0.5 h. Format: ADME, organism-based. The method, boiled down:
as §1

The subject of data set [5] is Heart. Nature of the data set: Biodistribution in Sprague-Dawley rat heart at 15 uCi, iv after 120 mins. Particulars: in vivo, 2 h. Format: ADME, organism-based. The procedure, abridged:
as §1

The test system of data set [6] is Lung. Nature of the data set: Biodistribution in Sprague-Dawley rat lung at 15 uCi, iv after 30 mins. Format: ADME, organism-based. Particulars: in vivo, 0.5 h. The procedure, abridged:
as §1

Data set [7] relates to Lung. Briefly: Biodistribution in Sprague-Dawley rat lung at 15 uCi, iv after 120 mins. Format: ADME, organism-based. Particulars: in vivo, 2 h. The method, boiled down: as §1
Data set [8] concerns Liver. Briefly: Biodistribution in Sprague-Dawley rat liver at 15 uCi, iv after 30 mins. Format: ADME, organism-based. Particulars: in vivo, 0.5 h. The procedure, abridged:
as §1

Data set [9] relates to Liver. Briefly: Biodistribution in Sprague-Dawley rat liver at 15 uCi, iv after 120 mins. Particulars: in vivo, 2 h. Format: ADME, organism-based. The procedure, abridged:
as §1

Data set [10] has as its system Spleen. Briefly: Biodistribution in Sprague-Dawley rat spleen at 15 uCi, iv after 30 mins. Format: ADME, organism-based. Particulars: in vivo, 0.5 h. The method, boiled down: as §1
Data set [11] has as its system Spleen. Nature of the data set: Biodistribution in Sprague-Dawley rat spleen at 15 uCi, iv after 120 mins. It counts as ADME, organism-based. Particulars: in vivo, 2 h. The method, boiled down: as §1
Data set [12] deals with Kidney. Briefly: Biodistribution in Sprague-Dawley rat kidney at 15 uCi, iv after 30 mins. It counts as ADME, organism-based. Particulars: in vivo, 0.5 h. The procedure, abridged: as §1
Data set [13] concerns Kidney. Nature of the data set: Biodistribution in Sprague-Dawley rat kidney at 15 uCi, iv after 120 mins. Format: ADME, organism-based. Particulars: in vivo, 2 h. The procedure, abridged: as §1
The test system of data set [14] is Femur. Nature of the data set: Biodistribution in Sprague-Dawley rat femur at 15 uCi, iv after 30 mins. Format: ADME, organism-based. Particulars: in vivo, 0.5 h. The procedure, abridged: as §1
Data set [15] concerns Femur. Nature of the data set: Biodistribution in Sprague-Dawley rat femur at 15 uCi, iv after 120 mins. It counts as ADME, organism-based. Particulars: in vivo, 2 h. The procedure, abridged:
as §1

Data set [16] concerns Muscle tissue. Nature of the data set: Biodistribution in Sprague-Dawley rat muscle at 15 uCi, iv after 30 mins. Particulars: in vivo, 0.5 h. Format: ADME, organism-based. The method, boiled down:
as §1

Data set [17] deals with Muscle tissue. Briefly: Biodistribution in Sprague-Dawley rat muscle at 15 uCi, iv after 120 mins. Particulars: in vivo, 2 h. It counts as ADME, organism-based. The method, boiled down: as §1
For data set [18], the system named is Brain. Briefly: Biodistribution in Sprague-Dawley rat brain at 15 uCi, iv after 30 mins. Format: ADME, organism-based. Particulars: in vivo, 0.5 h. The procedure, abridged: as §1
For data set [19], the system named is Brain. Briefly: Biodistribution in Sprague-Dawley rat brain at 15 uCi, iv after 120 mins. It counts as ADME, organism-based. Particulars: in vivo, 2 h. The method, boiled down: as §1

As usually defined, the IC50 is the point on the concentration scale where inhibition reaches its midpoint. Read a low IC50 as higher potency. For the compound `CCCCc1ccc(COc2oc3ccccc3c(=O)c2C)cc1`, half-maximal inhibition in data set [1] (IC50) required 60 nM.

Compound `CCCCc1ccc(CNc2oc3ccccc3c(=O)c2C)cc1` had an IC50 in data set [1] of 57 nM. This IC50 and that of the compound before are within 1.5-fold of each other.

Consider `Cc1c(SCc2ccc(CCCCF)cc2)oc2ccccc2c1=O`, for which, in data set [1], the IC50 amounted to 9 nM.

Consider `Cc1c(OCc2ccc(CCCCF)cc2)oc2ccccc2c1=O`, for which 33 nM corresponded to half-maximal inhibition in data set [1] (IC50). Against the preceding compound, the IC50 is about 3.7-fold higher.

`Cc1c(NCc2ccc(CCCCF)cc2)oc2ccccc2c1=O` yielded an IC50 in data set [1] of 133 nM. This IC50 is about 4-fold higher than that of the compound before.

`Cc1c(SCc2ccc(CCCCOCCF)cc2)oc2ccccc2c1=O` showed a concentration for half-maximal inhibition (IC50) in [1] of 197 nM.

In the case of `Cc1c(SCc2ccc(COCCF)cc2)oc2ccccc2c1=O`, the 50% inhibitory concentration (IC50) in [1] was 15 nM.

With `Cc1c(SCc2ccc(CCCC[18F])cc2)oc2ccccc2c1=O`, the Drug uptake in data set [2] worked out at 0.06 % ID/g; in data set [3], 0.11 % ID/g; in data set [4] it was 2.24 % ID/g; in data set [5] it was 1.52 % ID/g; in [6], 0.32 % ID/g; in [7], 0.12 % ID/g. The Drug uptake in [8] is recorded as 2 % ID/g; in [9] it was 0.6 % ID/g; in data set [10], 0.41 % ID/g; in [11], 0.09 % ID/g; in [12], 1.93 % ID/g; in data set [13] it was 0.59 % ID/g. Further, the Drug uptake in data set [14] is recorded as 0.36 % ID/g; in data set [15] it was 0.74 % ID/g; in data set [16], 0.06 % ID/g; in [17], 0.09 % ID/g; in data set [18] it was 0.26 % ID/g; in data set [19] it was 0.17 % ID/g.

`Cc1c(SCc2ccc(C(C)(C)C)cc2)oc2ccccc2c1=O` gave a 50% inhibitory concentration (IC50) in [1] of 52 nM.

The compound `Cc1c(SCc2ccc(OCC(C)F)cc2)oc2ccccc2c1=O` (stereo unspecified) returned an IC50 in data set [1] of 16 nM.

`CCCCc1ccc(CSc2oc3ccccc3c(=O)c2C)cc1` displayed an IC50 in data set [1] of 52 nM.

As to `CC(C)(C)c1ccc(CCOc2ncnc3ccccc23)cc1` [FENAZAQUIN], the IC50 in data set [1] is 90 nM.

`CC(C)(C)c1ccc(CSc2cnn(C(C)(C)C)c(=O)c2Cl)cc1` [PYRIDABEN] returned an IC50 in [1] of 8 nM.

`C=C(C)[C@H]1Cc2c(ccc3c2O[C@@H]2COc4cc(OC)c(OC)cc4[C@@H]2C3=O)O1` [ROTENONE]: half-maximal inhibition in data set [1] (IC50) required 16 nM.
